Laboratory results from ChEMBL document CHEMBL3272041, “Quantitative correlations between albumin binding constants and chromatographic Rm values of phenothiazine derivatives” (J Med Chem, 1977).

Tests used:
Albumin [1] = target: T1, Albumin (Bos taurus, UniProt P02769); test: Binding affinity to bovine serum albumin; type: ADME; conditions: cattle, isolated protein
[2] = Oleyl alcohol-water partition coefficient, Rm of the compound measured at 0% methanol by reverse-phase thin layer chromatography; type: physicochemical
In short: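 Reversed-phase TLC on Kieselguhr G impregnated with oleyl alcohol. Mobile phases were methanol–water with ammonia and KCl, pH* 10.5, ionic strength 0.1 M, methanol 30–55% (w/w). Each compound had 10–12 Rm determinations at each methanol concentration.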

[3] = Octanol-water partition coefficient, log P of the compound; type: physicochemical
Albumin [4] = target: T1, Albumin; test: Binding affinity to bovine serum albumin by circular dichroic probe technique; type: ADME; conditions: cattle, isolated protein
Albumin [5] = target: T1, Albumin; test: Binding affinity to bovine serum albumin assessed as intrinsic binding constant; type: ADME; conditions: cattle, isolated protein
[6] = Dissociation constant, pKa of the compound by UV-visible spectrophotometer analysis; type: physicochemical
Albumin [7] = target: T1, Albumin; test: Binding affinity to bovine serum albumin high affinity site by circular dichroic probe technique; type: ADME; conditions: cattle, isolated protein
In short: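 Displacement of sulfaethidole from its primary BSA site, followed by circular dichroism. Solutions were in 0.054 M sodium phosphate, pH 7.44 (25 °C), isotonic with NaCl. Reagent concentrations were 1.45 × 10−5 and 2.11 × 10−5 M. Spectra were scanned from 420 to 265 nm in 10-mm cells, with ellipticity read at 280–286 nm, corrected for drug effect on BSA. Apparent K came from the Klotz equation (n = 1) and was extrapolated to zero drug concentration.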

T1 sequence (P02769 whole entry): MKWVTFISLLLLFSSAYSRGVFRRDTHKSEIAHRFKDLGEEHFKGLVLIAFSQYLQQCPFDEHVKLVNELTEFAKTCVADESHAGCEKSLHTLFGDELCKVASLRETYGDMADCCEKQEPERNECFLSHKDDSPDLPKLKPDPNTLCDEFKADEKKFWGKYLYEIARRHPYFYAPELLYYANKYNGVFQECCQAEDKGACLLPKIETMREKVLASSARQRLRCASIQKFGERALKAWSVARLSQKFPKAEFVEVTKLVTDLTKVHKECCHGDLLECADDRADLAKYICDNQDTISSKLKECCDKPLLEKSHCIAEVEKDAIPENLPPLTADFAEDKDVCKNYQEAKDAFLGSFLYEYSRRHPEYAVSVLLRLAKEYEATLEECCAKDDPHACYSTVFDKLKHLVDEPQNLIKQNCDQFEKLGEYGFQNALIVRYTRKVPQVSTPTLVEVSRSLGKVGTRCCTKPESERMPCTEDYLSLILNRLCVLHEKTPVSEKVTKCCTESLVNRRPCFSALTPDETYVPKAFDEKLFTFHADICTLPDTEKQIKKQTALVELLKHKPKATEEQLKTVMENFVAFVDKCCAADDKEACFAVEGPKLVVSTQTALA

SMILES	Rm [2]	logP [3]	logKa (Albumin [4])	pKa [6]	Activity (Albumin [7])	log K (Albumin [1])	log K (Albumin [5])
CN(C)CCCN1c2ccccc2Sc2ccccc21 [PROMAZINE]	3.43	4.68	4.54	9.42	–	3.95	3.45
CCc1nnc(NS(=O)(=O)c2ccc(N)cc2)s1 [SULFAETHIDOLE]	–	–	–	–	2.1 ×10⁵ L/mol	–	–
OCCN1CCN(CCCN2c3ccccc3Sc3ccc(C(F)(F)F)cc32)CC1 [FLUPHENAZINE]	3.03	4.47	–	–	–	–	–
CN1CCN(CCCN2c3ccccc3Sc3ccc(C(F)(F)F)cc32)CC1 [TRIFLUOPERAZINE]	3.55	–	4.67	–	–	–	–
CSc1ccc2c(c1)N(CCC1CCCCN1C)c1ccccc1S2 (stereo not given) [THIORIDAZINE]	4.51	–	5.15	–	–	–	–
CN(C)CCCN1c2ccccc2Sc2ccc(C(F)(F)F)cc21 [TRIFLUPROMAZINE]	4.24	–	5.17	–	–	4.58	3.99
OCCN1CCN(CCCN2c3ccccc3Sc3ccc(Cl)cc32)CC1 [PERPHENAZINE]	2.74	3.92	4.2	7.9	–	–	–

The next lines start with results.

Rm [2]	logP [3]	logKa (Albumin [4])	pKa [6]	Activity (Albumin [7])	SMILES	log K (Albumin [1])	log K (Albumin [5])
2.32	–	–	–	–	CN1CCCCC1CCN1c2ccccc2Sc2ccc([S+](C)[O-])cc21 (stereo not given) [MESORIDAZINE]	–	–
2.49	–	4.21	8	–	CC(CN1CCN(CCOCCO)CC1)CN1c2ccccc2Sc2ccccc21 (stereo not given) [DIXYRAZINE]	–	–
3.38	–	4.59	–	–	CN1CCN(CCCN2c3ccccc3Sc3ccc(Cl)cc32)CC1 [PROCHLORPERAZINE]	–	3.7
4.12	–	4.98	–	–	CN(C)CCCN1c2ccccc2Sc2ccc(Cl)cc21 [CHLORPROMAZINE]	–	–
3.37	–	4.78	8.1	–	CCCC(=O)c1ccc2c(c1)N(CCCN1CCN(C)CC1)c1ccccc1S2 [BUTAPERAZINE]	–	–
3.19	4.63	4.66	9.41	–	COc1ccc2c(c1)N(CCCN(C)C)c1ccccc1S2 [METHOXYPROMAZINE]	4.11	–
2.67	3.8	4.36	8.1	–	CN1CCN(CCCN2c3ccccc3Sc3ccccc32)CC1 [PERAZINE]	4.32	3.33
2.94	–	4.46	9.29	–	CN(C)CCCN1c2ccccc2Sc2ccc(C#N)cc21	–	–
2.17	–	4.12	8.5	–	N#Cc1ccc2c(c1)N(CCCN1CCC(O)CC1)c1ccccc1S2 [PERICIAZINE]	–	–
